Measured values: ChEMBL document CHEMBL1122364, “Preparation of 2-amino-4(3H)-oxopyrimido[5,4-b] [1,4]thiazines (5-thiapterins) and their evaluation as cofactors for phenylalanine hydroxylase” (J Med Chem, 1983)

test system: not listed separately; assay: Michaelis-Menten constant was determined for the compound

Row | Compound | Km [µM]
1 | Nc1nc(O)c2c(n1)NCCN2 | 130
2 | Nc1nc(O)c2c(n1)NCC(c1ccccc1)N2 (stereo unspecified) | 3
3 | CC1CNc2nc(N)[nH]c(=O)c2N1 (stereo unspecified) | 40

biological target: T1, Phenylalanine-4-hydroxylase (Rattus norvegicus, UniProt P04176); assay: Tested for competitive binding inhibition against phenylalanine hydroxylase in rat liver
T1 sequence (P04176 whole entry): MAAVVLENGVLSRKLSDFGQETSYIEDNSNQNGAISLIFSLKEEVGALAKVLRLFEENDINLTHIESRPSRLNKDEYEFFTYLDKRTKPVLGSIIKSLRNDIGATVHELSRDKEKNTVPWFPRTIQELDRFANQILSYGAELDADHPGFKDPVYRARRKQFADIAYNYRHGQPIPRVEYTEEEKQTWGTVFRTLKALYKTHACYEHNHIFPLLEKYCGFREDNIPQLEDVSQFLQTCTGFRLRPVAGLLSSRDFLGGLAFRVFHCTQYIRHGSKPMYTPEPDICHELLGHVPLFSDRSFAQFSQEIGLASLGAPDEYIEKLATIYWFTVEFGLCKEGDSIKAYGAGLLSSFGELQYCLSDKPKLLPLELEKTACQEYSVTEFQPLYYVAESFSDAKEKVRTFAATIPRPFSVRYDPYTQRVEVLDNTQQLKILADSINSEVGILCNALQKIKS
Procedure, shortened: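 Initial rate of tyrosine formation followed at 25 °C as the rise in absorbance at 275 nm. The cofactor was 6-MePH₄ at 12.5–50 μM.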

Row | Compound | Ki [µM]
4 | Nc1nc(O)c2c(n1)NCC[S+]2[O-] (stereo unspecified) | 400
5 | Nc1nc(O)c2c(n1)SCC(c1ccccc1)N2 (stereo unspecified) | 500
6 | CC1CNc2nc(N)[nH]c(=O)c2S1 (stereo unspecified) | 36
7 | CC1CNc2nc(N)nc(O)c2[S+]1[O-] (stereo unspecified) | 125
8 | Nc1nc(O)c2c(n1)NCCS2 | 85
9 | Nc1nc(N)c(Sc2ccccc2)c(O)n1 | 4.7
10 | Nc1nc2c(c(=O)[nH]1)SC(c1ccccc1)CN2 (stereo unspecified) | 0.2
11 | Nc1nc(O)c2c(n1)NCC(c1ccccc1)[S+]2[O-] (stereo unspecified) | 7
